# This is a sample that favours compounds with a hit; in the whole collection about 2.6% have one here.
# Rad51 HR inh: Rad51 (human) homologous recombination inhibition; hRad51 DNA strand exchange, fluorescence dequenching; inhibition, % at 10 µM; hit rate 0.085% among 200,000; AID 1385;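 active = inhibition above 40% at the single screening dose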;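 also: 0% = DMSO control wells and 100% = blanks with heterologous ssDNA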
# Target sequence (Q06609 whole entry, looked up): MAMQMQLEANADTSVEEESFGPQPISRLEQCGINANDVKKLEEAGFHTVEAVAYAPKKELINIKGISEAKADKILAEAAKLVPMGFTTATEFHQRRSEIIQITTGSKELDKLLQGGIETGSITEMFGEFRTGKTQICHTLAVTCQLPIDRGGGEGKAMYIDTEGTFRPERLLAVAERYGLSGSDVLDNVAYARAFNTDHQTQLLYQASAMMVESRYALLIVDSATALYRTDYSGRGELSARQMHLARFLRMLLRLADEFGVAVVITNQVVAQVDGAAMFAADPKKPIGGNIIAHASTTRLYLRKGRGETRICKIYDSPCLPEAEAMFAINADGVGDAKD
#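 material = hRad51 filaments on single-stranded DNA | timing = filaments 15 min 37 °C, then compound 30 min | signal = FRET fluorescence dequenching, excitation 485 nm, emission 520 nm | benchmarks = control wells and blank wells on each plate | evaluation = percent inhibition relative to plate controls and blanks | compound = 10 µM final, single point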
# CHT PAM: allosteric activators of human choline transporter CHT; Q9GZV3; CHT-expressing cells, membrane potential dye, choline EC20; hits give high values; LV-AA mutant CHT in HEK293 cells; B-score at 10 µM; hit rate 0.49% among 310,000; AID 488977;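 active = initial fluorescence not abnormally high and integrated response B-score, plate-corrected, over 3 SD above library mean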
# CHT block: human CHT choline transport inhibition; Q9GZV3; CHT-expressing cells, membrane potential dye, choline response; hits give low values; B-score at 10 µM; hit rate 0.86% among 310,000;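 active = B-score over 3 SD under the library average, and starting fluorescence ratio not unusually high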;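 also: choline stimulus applied at its EC90 after an EC20 pre-addition; B-score computed on integrated fluorescence ratio after choline addition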
# Cl transport mod: KCC2 (human) Cl- transport modulation. Q9H2X9. KCC2 cells, thallium flux FluoZin-2 fluorescence. B-score of Tl+ flux slope (higher = more flux/activation; lower = inhibition) at 10 µM. hit rate 2.2% among 190,000;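 active = thallium flux slope and its plate-corrected score both differing from the plate sample mean at a set confidence after two filtering rounds, in either direction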;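 also: slope of fluorescence scaled to starting intensity during 10 to 20 s after thallium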
# KCC2 secondary: KCC2 (human) modulation, secondary assay | shares compounds with Cl transport mod | HEK293-KCC2, thallium flux, FluoZin2 fluorescence; hits give high values | normalised thallium flux (F/F0 slope) at 10 µM | hit rate 15% among 3,700;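 active = thallium flux slope above the same plate's solvent-only control mean plus 3 SD; inconclusive = the two replicate wells disagree; inactive = no significant difference from solvent-only control wells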
# KCC2 bumet counter: bumetanide-insensitive thallium flux in KCC2 cells with ouabain, counter-screen; shares compounds with Cl transport mod; HEK293-KCC2 + bumetanide/ouabain, thallium flux FluoZin2; hits give high values; normalized thallium flux at 10 µM; hit rate 49% among 3,700;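 active = thallium entry rate above the same plate's blocked-transporter control wells by more than 3 SD; inconclusive = the two repeat wells disagree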;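 also: raw slope of fluorescence over initial fluorescence between 10 and 20 s after thallium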
# KCC2 sec2: KCC2 (human) modulation, second secondary assay; hit rate 23% among 3,700; normalized thallium flux at 10 µM; shares compounds with Cl transport mod; HEK293-KCC2, thallium flux FluoZin2 fluorescence; actives lie on both sides; F/F0 rise rate, 10–20 s post-thallium; AID 1715;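 active = thallium flux slope more than 3 SD above or below the plate's solvent-only control mean, mostly below; inconclusive = the two repeat wells disagreed; inactive = no significant shift from solvent-only controls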;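 also: raw slope with 0.1% DMSO as baseline and bumetanide as block control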
# HEK293 Tl flux: counter-screen for KCC2 modulators: effect in parental HEK293 cells; shares compounds with Cl transport mod; thallium flux FluoZin2, ouabain; baseline-ratio fluorescence slope, 10–20 s after thallium; thallium flux rate (normalised fluorescence) at 10 µM; hit rate 46% among 3,700; AID 1716;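 active = thallium flux rate significantly above the same plate's solvent-only control wells, beyond their mean plus 3 SD; inconclusive = the two replicate wells gave conflicting results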
# KCC2 ouabain: KCC2 (human) modulation, ouabain retest | shares compounds with Cl transport mod | AID 1717 | HEK293-KCC2, thallium flux FluoZin2 fluorescence; bidirectional: low = inhibitor, high = activator | raw Tl+ flux slope (below DMSO = inhibition, above = activation) at 10 µM | hit rate 48% among 3,700;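 active = thallium flux slope beyond 3 SD from same-plate DMSO control mean in most replicates, usually higher, sometimes lower; inconclusive = repeat tests gave conflicting results; inactive = no significant difference from controls in most replicates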;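 also: slope of initial-normalized fluorescence between seconds 10 and 20 after thallium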
# HEK counter2: counter-screen for KCC2 modulators: effect in parental HEK293 cells | shares compounds with Cl transport mod | thallium flux FluoZin-2 fluorescence slope | thallium flux slope at 10 µM | hit rate 33% among 3,700 | AID 1718;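 active = thallium flux slope above the same plate's solvent-control mean plus 3 SD in both duplicate wells; inconclusive = duplicate wells that disagreed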;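 also: run without ouabain in cells lacking the KCC2 cotransporter; slope of fluorescence scaled to its starting value between 10 and 20 s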
# CHT inh conf: confirmation of human choline transporter CHT inhibitors. shares compounds with CHT block. CHT-expressing cells, choline membrane potential dye; LV-to-AA substituted CHT, HEK293 cells. CHT activity remaining % of control (hits give low values), % at 10 µM. hit rate 70% among 2,400;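 active = choline transporter activity left, mean of duplicates at 10 µM, below buffer-only control mean minus 3 SD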;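 also: depolarization triggered by choline at its EC90 following an EC20 pre-addition; 0% = hemicholinium-3 full block and 100% = buffer-only control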
# HEK293 MPD ctr: CHT inhibitor counter-screen hit in parental HEK293 cells; membrane potential dye, choline response; active = decrease or increase beyond buffer ±3SD; hit rate 4% among 2,400; shares compounds with CHT block; membrane potential ratio readout (active if shifted either direction beyond buffer ±3SD; no single direction) at 10 µM;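 also: parental cells lack the transporter so any hit is non-specific; ratio is peak minus trough fluorescence over baseline after EC90 choline challenge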
# Starred values were filed as active, the others as inactive; i = inactive; ? = inconclusive; / = no result shown.
SMILES,Rad51 HR inh,CHT PAM,CHT block,Cl transport mod,KCC2 secondary,KCC2 bumet counter,KCC2 sec2,HEK293 Tl flux,KCC2 ouabain,HEK counter2,CHT inh conf,HEK293 MPD ctr
CCOC(=O)Cc1csc(NC(=O)/C=C/c2ccc(OC)cc2)n1,26,i,i,-0.59,/,/,/,/,/,/,/,/
COc1cc(-c2nnc(SC/C=C/c3ccccc3)n2N)cc(OC)c1OC,-9,i,-5.2*,-6*,0.008,0.005,0.032,0.0071,0.018,0.011,67%*,i
O=C(Nc1nc(-c2ccncc2)cs1)c1ccco1,-5,i,i,/,0.0075,0.0042,0.031,0.0074,0.02,0.0093,/,/
COc1ccccc1C(=O)NC1CCN(C(=S)NCCc2ccccc2)CC1,4,i,-6.3*,-3.1*,0.007,0.0045,0.025*,0.0078,?,0.011,50%*,i
C=CCn1c(SCC(=O)NC(=O)c2cccn2C)nc2ccccc2c1=O,23,i,i,-1.2,/,/,/,/,/,/,/,/
CCSC(=S)c1c(C)[nH]n(-c2ccccc2)c1=O,-9,i,-8.8*,101*,0.046*,0.1*,0.04,0.061*,0.067*,0.028*,i,i
CC1(C)COCN1S(=O)(=O)c1ccc(C(=O)Nc2nnc(-c3ccc(Cl)s3)o2)cc1,/,i,-5.8*,15*,?,0.04*,0.039,?,0.035*,0.012,50%*,i
COc1ccccc1-c1nnc(SCC(=O)NC2CCS(=O)(=O)C2)n1N (stereo not drawn),-1,i,i,-0.053,/,/,/,/,/,/,/,/
C=CCNC(=S)Nc1ccc(F)cc1F,/,i,i,-0.52,/,/,/,/,/,/,/,/
O=C(COC(=O)CCCSc1nc2ccccc2[nH]1)NC(=O)NC1CCCC1,-2,i,-7.3*,-0.9,0.0092,0.0053,0.033,?,0.02,0.01,62%*,i
CC1=C(C(=O)OCCOc2ccccc2)C(c2ccsc2)NC(=O)N1C (stereo not drawn),-2,i,-6.5*,-6.6*,0.0084,0.006,0.03*,0.0038,0.016*,0.011,50%*,i
O=c1c2ccccc2nc2c3ccccc3c(NCCO)nn12,22,i,i,-1.2,/,/,/,/,/,/,/,/
O=C(Nc1cccnc1)c1ccc(COc2ccccc2Br)o1,0,i,-5.7*,-5*,0.0061,0.0047,0.022*,0.0072,?,0.011,55%*,i
Cc1[nH]n(-c2ccc(Cl)cc2)c(=O)c1C(=O)c1ccccc1,8,i,-11*,8.1*,0.0065,0.02*,0.032,0.016*,0.027*,0.019*,i,i
O=C(NC1CC(=O)N(c2ccc(Cl)cc2)C1)N1CCN(C(=O)c2ccco2)CC1 (stereo not drawn),/,i,i,/,/,/,/,/,/,/,/,/
CC(C)(C)C(=O)NC(=S)NNC(=O)C(c1ccccc1)c1ccccc1,17,i,-6.6*,5.8*,0.011,0.023*,0.041,?,0.03*,0.013,36%*,i
O=C(NC1CCCC1)c1sc(=S)n2c1[nH]c(=O)c1ccccc12,7,i,-5*,24*,0.015*,0.052*,0.03,0.024*,0.045*,0.014*,i,i
O=C1CC(O)(C(F)(F)F)Oc2c1ccc1ccccc21 (stereo not drawn),-10,i,-8.1*,46*,0.0088,0.077*,0.065*,0.059*,0.067*,0.061*,46%*,i
CCCCNC(=O)C1CCC(CNS(=O)(=O)c2c(C)cc(C)cc2C)CC1 (stereo not drawn),/,i,i,/,/,/,/,/,/,/,/,/
O=C(Nc1cccc(F)c1)c1ccc(CSc2ccccc2)o1,5,i,i,-2.7,/,/,/,/,/,/,/,/
O=c1c2cc(Br)ccc2nc(-c2ccc([N+](=O)[O-])cc2)n1O,25,i,-6.3*,72*,0.05*,0.11*,0.058*,0.053*,0.069*,0.027*,38%*,i
O=C(/C=C/c1ccccc1)N1CCC(Cc2ccccc2)CC1,/,i,-5.3*,/,0.0068,0.006,0.027,0.0068,0.014*,0.01,i,i
O=c1c2ccccc2[nH]c(=S)n1CCCN1CCOCC1,-2,i,i,0.9,/,/,/,/,/,/,/,/
C=CCn1c(=S)[nH]c2sc3c(c2c1=O)CCCC3,/,i,i,/,/,/,/,/,/,/,/,/
O=C(NC(=S)NNC(=O)[C@H]1C[C@@H]1c1ccccc1)c1cccc(F)c1,-1,i,-7.8*,67*,0.0087,0.086*,0.06*,0.061*,0.067*,0.05*,49%*,i
SMILES,Rad51 HR inh,CHT PAM,CHT block,Cl transport mod,KCC2 secondary,KCC2 bumet counter,KCC2 sec2,HEK293 Tl flux,KCC2 ouabain,HEK counter2,CHT inh conf,HEK293 MPD ctr
O=C(c1ccc(Br)cc1)c1cc([N+](=O)[O-])ccc1N1CCOCC1,-4,i,i,-0.35,/,/,/,/,/,/,/,/
CCOC(=O)Cn1cnc2scc(-c3ccc(C)cc3)c2c1=O,/,i,i,/,/,/,/,/,/,/,/,/
CC(=O)Oc1cc2c3c(c1)/C(=C1/SC(=S)NC1=O)C(=O)N3C(C)(C)C=C2C,-10,i,-6.8*,12*,0.011,0.062*,0.033,0.017*,0.024,0.011,37%*,i
CNc1oc(Cc2cccc3ccccc23)nc1C#N,1,i,-6.9*,/,0.011,0.0082*,?,0.0079,0.014*,?,56%*,i
Cc1ccc(C(=O)CSc2nnc(-c3ccco3)n2C)cc1,/,i,-5.4*,-4.7*,0.0058*,0.0059,0.031,0.0075,0.015*,0.01,69%*,i
COC(=O)NNC(=O)COc1ccc2ccccc2c1Br,-2,i,i,-2.5,/,/,/,/,/,/,/,/
Cc1cccc(NC(=O)CSc2nnc(CSc3nc(C)cc(C)n3)n2Cc2ccco2)c1,4,i,i,/,0.0066,0.0041,0.03,?,0.016,0.0093,/,/

# Screening results: PubChem BioAssay, several laboratories
